This note sets out measurements from ChEMBL document CHEMBL3085663, “Hypoxia-targeting carbonic anhydrase IX inhibitors by a new series of nitroimidazole-sulfonamides/sulfamides/sulfamates” (J Med Chem, 2013).

Data set [1] has as its system HeLa. The data set can be described thus: Reduction in hypoxia-induced extracellular acidosis in human HeLa cells at 0.1 to 1 mM after 24 hrs. It is filed as functional, cell-based. The method, boiled down:
(§1)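 Exponentially growing HT-29 or HeLa cells were cultured in DMEM with 10% FBS, under hypoxia (0.2% O₂, 5% CO₂, balance N₂) or normoxia (20% O₂, 5% CO₂). Compounds were added in medium with 1% DMSO at final 0.1 or 1 mM. Medium pH was measured before and immediately after incubation, reported as ΔpHe, as mean ± SD of at least three independent experiments.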

Data set [2] concerns the target Carbonic anhydrase 9 (Homo sapiens, UniProt Q16790). The data set can be described thus: Inhibition of recombinant human catalytic domain of carbonic anhydrase-9 preincubated for 15 mins by stopped-flow CO2 hydration assay.
Data set [3] deals with HeLa. Kind of data set: Reduction in hypoxia-induced extracellular acidosis in human HeLa cells at 1 mM after 24 hrs. The data set is classed as functional, cell-based. The method, boiled down:
as §1

The subject of data set [4] is HT-29. Kind of data set: Reduction in hypoxia-induced extracellular acidosis in human HT-29 cells at 1 mM after 24 hrs. It is filed as functional, cell-based. The method, boiled down:
as §1

Data set [5] deals with Carbonic anhydrase 1 (Homo sapiens, UniProt P00915). The data set can be described thus: Inhibition of full length human cytosolic carbonic anhydrase-1 preincubated for 15 mins by stopped-flow CO2 hydration assay.
Sequence of Carbonic anhydrase 1 (P00915 whole entry): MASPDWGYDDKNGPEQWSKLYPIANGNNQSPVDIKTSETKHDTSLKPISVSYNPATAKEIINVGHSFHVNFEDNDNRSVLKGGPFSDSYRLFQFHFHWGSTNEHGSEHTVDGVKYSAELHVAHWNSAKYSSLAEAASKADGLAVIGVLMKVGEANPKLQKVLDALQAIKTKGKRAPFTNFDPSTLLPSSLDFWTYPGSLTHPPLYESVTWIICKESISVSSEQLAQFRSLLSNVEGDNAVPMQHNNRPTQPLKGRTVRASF
Data set [6] has as its target Carbonic anhydrase 2 (Homo sapiens, UniProt P00918). Kind of data set: Inhibition of full length human cytosolic carbonic anhydrase-2 preincubated for 15 mins by stopped-flow CO2 hydration assay.
Data set [7] has as its target Carbonic anhydrase 12 (Homo sapiens, UniProt O43570). The data set can be described thus: Inhibition of recombinant human catalytic domain of carbonic anhydrase-12 preincubated for 15 mins by stopped-flow CO2 hydration assay.
In data set [8] the test system is Mus musculus. Kind of data set: Toxicity in NMRI-nu mouse xenografted with HT-29 cells assessed as body weight loss at 10 mg/kg, iv administered 3 days per week for 3 weeks. The data set is classed as organism-based. Further details: dose 10 mg/kg, route intravenous. Conditions: in vivo.
The test system of data set [9] is HT-29. Kind of data set: Antitumor activity against human HT-29 cells xenografted in NMRI-nu mouse assessed as time to reach 4x starting volume of tumor at 10 mg/kg, iv administered 3 days per week for 3 weeks (reference value: 14.07 days). The data set is classed as functional. In outline:
(§2)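 HT-29 cells in Matrigel were injected s.c. into the lateral flank of adult NMRI-nu mice (28−32 g). Dosing started at a tumour volume of 250 mm³ and was given i.v. One arm received 10 mg/kg daily for 3 days in 0.9% NaCl with 1% DMSO via the lateral tail vein. The other arm received 5 mg/kg at day 3. The schedule was repeated over 3 weeks. Read-out was time to reach 4× starting tumour volume against vehicle.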

The test system of data set [10] is HT-29. The data set can be described thus: Antitumor activity against human HT-29 cells xenografted in NMRI-nu mouse assessed as tumor growth inhibition at 10 mg/kg, iv administered 3 days per week for 3 weeks. The data set is classed as functional, organism-based. Also on record: dose 10 mg/kg. In outline:
as §2

Data set [11] deals with HeLa. Kind of data set: Reduction in hypoxia-induced extracellular acidosis in human HeLa cells after 24 hrs. It is filed as functional, cell-based. The method, boiled down: as §1
Data set [12] has as its system HT-29. The data set can be described thus: Reduction in hypoxia-induced extracellular acidosis in human HT-29 cells after 24 hrs. It is filed as functional, cell-based. The method, boiled down:
as §1

Data set [13] has as its system Mus musculus. Kind of data set: Toxicity in NMRI-nu mouse xenografted with HT-29 cells assessed as body weight loss at 5 mg/kg, iv administered on day 3 for 3 weeks. It is filed as organism-based. Also on record: dose 5 mg/kg, route intravenous. Conditions: in vivo, 504 h.
For data set [14], the system named is HT-29. The data set can be described thus: Antitumor activity against human HT-29 cells xenografted in NMRI-nu mouse assessed as time to reach 4x starting volume of tumor at 5 mg/kg, iv administered on day 3 for 3 weeks (reference value: 14.07 days). It is filed as functional. In outline:
as §2
A general note: A xenograft is tissue or cells of one species grown in another, often human tumour cells in immunodeficient mice.

Data set [15] relates to HT-29. The data set can be described thus: Antitumor activity against human HT-29 cells xenografted in NMRI-nu mouse assessed as tumor growth inhibition at 5 mg/kg, iv administered on day 3 for 3 weeks. The data set is classed as functional, organism-based. Also on record: dose 5 mg/kg. The method, boiled down:
as §2

Each structure is given as a SMILES string. The source made the active and inactive calls. The rule behind the calls is not given here.

Sequence of Carbonic anhydrase 12 (O43570 whole entry, the tested form may be a part): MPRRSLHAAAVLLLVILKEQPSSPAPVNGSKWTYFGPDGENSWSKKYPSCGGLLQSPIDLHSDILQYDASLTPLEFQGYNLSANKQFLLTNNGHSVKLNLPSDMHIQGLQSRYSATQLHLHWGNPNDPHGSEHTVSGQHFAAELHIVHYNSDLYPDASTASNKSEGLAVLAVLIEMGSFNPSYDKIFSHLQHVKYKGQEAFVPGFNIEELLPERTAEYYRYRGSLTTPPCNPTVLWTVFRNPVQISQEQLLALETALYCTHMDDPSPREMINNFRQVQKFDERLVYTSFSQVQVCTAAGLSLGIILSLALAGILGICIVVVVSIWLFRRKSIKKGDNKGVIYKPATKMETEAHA

Usually Ki stands for a measure of affinity in units of concentration, obtained from inhibition or displacement. For the molecule `Cc1ncc([N+](=O)[O-])n1CCNC(=S)NCCc1ccc(S(N)(=O)=O)cc1`, the outcome in data set [1], in [3] and in data set [4] was Active. Also, in [2], the Ki amounted to 8.3 nM.

Consider `Cc1ncc([N+](=O)[O-])n1CCNS(C)(=O)=O`, for which the Ki in data set [5], in data set [6], in data set [2] and in data set [7] was > 20000 nM throughout.

`Cc1ncc([N+](=O)[O-])n1CCNC(=S)NCc1ccc(S(N)(=O)=O)cc1`: the Ki in [2] was 7.2 nM.

`CS(=O)(=O)NCCn1ccnc1[N+](=O)[O-]`: the Ki in data set [5], in data set [6], in [2] and in [7] was > 20000 nM throughout.

Turning to `NS(=O)(=O)NCCn1ccnc1[N+](=O)[O-]`, the Ki in data set [2] came out at 41 nM.

Take `Cc1nccn1CCCNS(N)(=O)=O`: the Ki in [2] turned out to be 21 nM.

For `Cc1ncc([N+](=O)[O-])n1CCNS(N)(=O)=O` [DTP-348], the Activity result in [8] was “Non-toxic”; in [11] it was “Dose-dependent effect”; in data set [12], “Dose-dependent effect”. The outcome in data set [3] and in data set [4] was Active. Further, in data set [9], the Time was 25.43 days. Moreover, in [10], the TGI result is “Active”.

Consider `Cc1ncc([N+](=O)[O-])n1CCNC(=S)Nc1ccc(S(N)(=O)=O)cc1`, for which, in [2], the Ki was 7.3 nM. In addition, the result in data set [3] and in data set [4] was Active.

Turning to `Cc1ncc([N+](=O)[O-])n1CCOS(N)(=O)=O`, the result in data set [3] and in data set [4] was Active.

Regarding `NS(=O)(=O)c1ccc(CCNC(=O)Cn2ccnc2[N+](=O)[O-])cc1`, the Ki in data set [2] is 8 nM.

For `COc1cccc2c1C(=O)c1c(O)c3c(c(O)c1C2=O)C[C@@](O)(C(=O)CO)C[C@@H]3O[C@H]1C[C@H](N)[C@H](O)[C@H](C)O1` [DOXORUBICIN], the Activity result in data set [13] was “Non-toxic”. The Time in data set [14] stood at 23.39 days. For the same molecule, the TGI entry in data set [15] is “Active”.
